Legend:
Assay type in all cases: functional
Rattus norvegicus [1] = assay: Anti-inflammatory activity against Carrageenan-induced paw oedema rat model at 10 mg/kg after 3 hrs
Outline: (§1)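 Rat carrageenan paw oedema; compound dosed orally as suspension in 1% carboxymethyl cellulose, six rats per group. Paw volume by mercury displacement plethysmography immediately before and at the stated time after carrageenan injection. Percent oedema inhibition computed from pre/post paw volumes of treated versus vehicle-control rats; one-way ANOVA versus control.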

Rattus norvegicus [2] = assay: Anti-inflammatory activity against Carrageenan-induced paw oedema rat model at 10 mg/kg after 30 mins; outline: as §1
Mus musculus [3] = assay: Analgesic activity in Wistar Albino mouse at 10 mg/kg, po after 1 hr by tail-flick technique
Outline: (§2)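 Tail-flick in Wistar albino mice (25–35 g, either sex, randomly selected), compound given orally as suspension in 1% carboxymethyl cellulose; six animals per group. Reaction time read before dosing and after dosing, cut-off 10 s. Percent analgesic activity = (T2 − T1)/(10 − T1) × 100, T1/T2 being pre/post reaction times; mean of n = 6, one-way ANOVA versus control.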

Mus musculus [4] = assay: Analgesic activity in Wistar Albino mouse at 20 mg/kg, po after 30 mins by tail-flick technique; outline: as §2
Rattus norvegicus [5] = assay: Anti-inflammatory activity against Carrageenan-induced paw oedema rat model at 20 mg/kg after 2 hrs; outline: as §1
Rattus norvegicus [6] = assay: Anti-inflammatory activity against Carrageenan-induced paw oedema rat model at 20 mg/kg after 3 hrs; outline: as §1
Rattus norvegicus [7] = assay: Anti-inflammatory activity against Carrageenan-induced paw oedema rat model at 20 mg/kg after 1 hr; outline: as §1
Mus musculus [8] = assay: Analgesic activity in Wistar Albino mouse at 20 mg/kg, po after 3 hrs by tail-flick technique; outline: as §2
Rattus norvegicus [9] = assay: Anti-inflammatory activity against Carrageenan-induced paw oedema rat model at 20 mg/kg after 30 min; outline: as §1
Rattus norvegicus [10] = assay: Anti-inflammatory activity against Carrageenan-induced paw oedema rat model at 10 mg/kg after 1 hr; outline: as §1
Rattus norvegicus [11] = assay: Anti-inflammatory activity against Carrageenan-induced paw oedema rat model at 10 mg/kg after 2 hrs; outline: as §1
Mus musculus [12] = assay: Analgesic activity in Wistar Albino mouse at 10 mg/kg, po after 3 hrs by tail-flick technique; outline: as §2
Mus musculus [13] = assay: Analgesic activity in Wistar Albino mouse at 20 mg/kg, po after 2 hrs by tail-flick technique; outline: as §2
Mus musculus [14] = assay: Analgesic activity in Wistar Albino mouse at 10 mg/kg, po after 30 mins by tail-flick technique; outline: as §2
Mus musculus [15] = assay: Analgesic activity in Wistar Albino mouse at 10 mg/kg, po after 2 hrs by tail-flick technique; outline: as §2
Mus musculus [16] = assay: Analgesic activity in Wistar Albino mouse at 20 mg/kg, po after 1 hr by tail-flick technique; outline: as §2

Compound	Activity (Rattus norvegicus [1]) [%]	Activity (Rattus norvegicus [2]) [%]	Activity (Mus musculus [3]) [%]	Activity (Mus musculus [4]) [%]	Activity (Rattus norvegicus [5]) [%]	Activity (Rattus norvegicus [6]) [%]	Activity (Rattus norvegicus [7]) [%]	Activity (Mus musculus [8]) [%]	Activity (Rattus norvegicus [9]) [%]	Activity (Rattus norvegicus [10]) [%]	Activity (Rattus norvegicus [11]) [%]	Activity (Mus musculus [12]) [%]	Activity (Mus musculus [13]) [%]	Activity (Mus musculus [14]) [%]	Activity (Mus musculus [15]) [%]	Activity (Mus musculus [16]) [%]
O=C1Nc2ccccc2/C1=N\Nc1nc2ccccc2c(=O)n1-c1ccccc1	23	27	37	47	39	30	36	35	32	30	31	30	55	36	40	51
O=c1c2ccccc2nc(N/N=C\c2ccc([N+](=O)[O-])cc2)n1-c1ccccc1	20	25	39	38	36	32	35	33	35	28	30	27	47	34	39	45
Cc1ccccc1/C=N\Nc1nc2ccccc2c(=O)n1-c1ccccc1	28	30	39	45	42	30	39	39	36	32	33	33	48	35	40	46
O=C(O)Cc1ccccc1Nc1c(Cl)cccc1Cl [DICLOFENAC]	33	32	43	46	60	42	52	39	45	38	39	33	62	37	45	55
O=c1c2ccccc2nc(N/N=C\c2ccccc2)n1-c1ccccc1	29	28	38	46	43	26	40	31	36	32	35	29	53	35	41	50
C/C(=N\Nc1nc2ccccc2c(=O)n1-c1ccccc1)c1ccccc1	29	31	43	50	46	33	42	36	38	35	38	29	57	38	43	53
O=c1c2ccccc2nc(N/N=C\c2ccc(Cl)cc2)n1-c1ccccc1	23	26	34	40	37	25	32	35	29	28	30	27	48	32	42	45
O=c1c2ccccc2nc(N/N=C\c2ccccc2[N+](=O)[O-])n1-c1ccccc1	22	27	36	42	36	30	33	39	32	29	34	30	49	35	39	46
O=c1c2ccccc2nc(NN=C2CCCCC2)n1-c1ccccc1	27	29	40	50	42	35	42	37	39	33	36	25	53	33	46	51
CCC/C(C)=N/Nc1nc2ccccc2c(=O)n1-c1ccccc1	33	35	48	56	60	41	58	45	46	41	42	33	62	43	50	62
CC/C(C)=N/Nc1nc2ccccc2c(=O)n1-c1ccccc1	26	32	43	55	47	36	45	42	38	36	37	31	61	41	50	59
O=c1c2ccccc2nc(NN=C(c2ccccc2)c2ccccc2)n1-c1ccccc1	26	27	36	39	42	35	39	36	36	33	35	29	46	33	41	41
O=c1c2ccccc2nc(N/N=C\c2ccccc2Cl)n1-c1ccccc1	20	21	30	37	35	25	32	36	27	24	26	25	42	29	37	39
COc1ccc(/C=N\Nc2nc3ccccc3c(=O)n2-c2ccccc2)cc1	24	28	42	42	37	30	37	29	33	30	32	30	50	38	43	49
Cc1ccc(/C=N\Nc2nc3ccccc3c(=O)n2-c2ccccc2)cc1	25	28	40	43	43	36	38	40	38	33	34	33	50	37	40	47
CCC(CC)=NNc1nc2ccccc2c(=O)n1-c1ccccc1	32	34	55	63	56	36	52	49	43	35	39	41	72	49	58	69
